According to ChEMBL document CHEMBL1212904, “Discovery of pyrrole-indoline-2-ones as Aurora kinase inhibitors with a different inhibition profile” (J Med Chem, 2010):
pIC50: −log10 of the molar value. Calls of active or inactive are those of the source. The calls are words filed in the database; no cut-off is given here.

Experiments:
HCT-116 = test: Antiproliferative activity against human HCT116 cells after 72 hrs by cell titer 96 assay; assay type: functional, cell-based; conditions: HCT-116, 72 h
[1] = target: T1, Aurora kinase A (Homo sapiens) (UniProt O14965); test: Inhibition of aurora A in human HCT116 cells assessed as reduction of phosphorylated histone H3 at ser10 level measured at 1.25 to 40 uM after 3 hrs by Western blot analysis; assay type: cell-based; conditions: HCT-116
T1 sequence (whole entry): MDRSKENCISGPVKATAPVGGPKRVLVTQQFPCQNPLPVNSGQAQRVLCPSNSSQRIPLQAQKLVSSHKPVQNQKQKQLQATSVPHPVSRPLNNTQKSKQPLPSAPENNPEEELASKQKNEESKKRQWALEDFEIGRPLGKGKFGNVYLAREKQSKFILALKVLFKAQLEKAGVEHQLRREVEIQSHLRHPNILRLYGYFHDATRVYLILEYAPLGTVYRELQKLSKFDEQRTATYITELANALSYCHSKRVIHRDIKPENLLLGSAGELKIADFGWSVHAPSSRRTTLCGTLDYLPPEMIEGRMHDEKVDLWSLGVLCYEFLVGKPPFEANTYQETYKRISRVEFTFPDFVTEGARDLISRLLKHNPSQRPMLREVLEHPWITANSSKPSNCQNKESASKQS
Outline: (§1)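 HCT-116 cells were synchronized at G2/M with 200 ng/mL nocodazole for 17 h, then given inhibitor for a further 3.0 h. Cells were PBS-washed, boiled in 2× SDS sample buffer, and run on SDS-PAGE with immunoblotting. Rabbit antibodies detected pT288 Aurora A, total Aurora A, pS10 histone H3 and total H3; β-actin served as loading control.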

[2] = target: T1, Aurora kinase A (Homo sapiens); test: Inhibition of aurora A in human HCT116 cells assessed as reduction of phosphorylated aurora A at Thr288 level measured at 1.25 to 40 uM after 3 hrs by Western blot analysis; assay type: cell-based; conditions: HCT-116; outline: as §1
[3] = target: RAC-alpha serine/threonine-protein kinase (Homo sapiens) (UniProt P31749); test: Inhibition of AKT1 at 1 uM by radiometric method
[4] = target: Cyclin-dependent kinase 1 (Homo sapiens) (UniProt P06493); test: Inhibition of CDC2 at 1 uM by radiometric method
[5] = system: Epidermal growth factor receptor (Homo sapiens), P00533 [T790M]; test: Inhibition of EGFR T790M mutant at 1 uM by radiometric method; assay type: protein assay
[6] = target: Ephrin type-A receptor 1 (Homo sapiens) (UniProt P21709); test: Inhibition of EPHA1 at 1 uM by radiometric method
[7] = target: Receptor-type tyrosine-protein kinase FLT3 (Homo sapiens) (UniProt P36888); test: Inhibition of FLT3 at 1 uM by radiometric method
[8] = target: Glycogen synthase kinase-3 beta (Homo sapiens) (UniProt P49841); test: Inhibition of GSK3B at 1 uM by radiometric method
[9] = target: Tyrosine-protein kinase JAK2 (Homo sapiens) (UniProt O60674); test: Inhibition of JAK2 at 1 uM by radiometric method
[10] = target: T2, Mast/stem cell growth factor receptor Kit (Homo sapiens, UniProt P10721); test: Inhibition of c-Kit at 1 uM by radiometric method
[11] = target: Hepatocyte growth factor receptor (Homo sapiens) (UniProt P08581); test: Inhibition of c-Met at 1 uM by radiometric method
[12] = target: T3, Platelet-derived growth factor receptor beta (Homo sapiens, UniProt P09619); test: Inhibition of PDGFRbeta at 1 uM by radiometric method
[13] = target: PI3-kinase p110-alpha/p85-alpha (Homo sapiens) (UniProt P27986+P42336); test: Inhibition of PI3K (p110alpha/p85-alpha) at 1 uM by radiometric method; assay type: protein-complex assay
[14] = target: Serine/threonine-protein kinase B-raf (Homo sapiens) (UniProt P15056); test: Inhibition of b-Raf at 1 uM by radiometric method
[15] = system: Serine/threonine-protein kinase B-raf (Homo sapiens), P15056 [V600E]; test: Inhibition of b-Raf V600E mutant at 1 uM by radiometric method
[16] = target: RAF proto-oncogene serine/threonine-protein kinase (Homo sapiens) (UniProt P04049); test: Inhibition of c-Raf at 1 uM by radiometric method
[17] = target: Vascular endothelial growth factor receptor 2 (Homo sapiens, UniProt P35968); test: Inhibition of VEGFR2 at 1 uM by radiometric method
[18] = target: T2, Mast/stem cell growth factor receptor Kit; test: Inhibition of c-Kit by radiometric method
[19] = target: T3, Platelet-derived growth factor receptor beta; test: Inhibition of PDGFRbeta by radiometric method
[20] = target: Macrophage colony-stimulating factor 1 receptor (Homo sapiens, UniProt P07333); test: Inhibition of CSF1R by radiometric method
[21] = target: Tyrosine-protein kinase receptor UFO (Homo sapiens) (UniProt P30530); test: Inhibition of AXL at 1 uM by KINOMEscan binding assay
[22] = target: Serine/threonine-protein kinase 10 (Homo sapiens) (UniProt O94804); test: Inhibition of LOK at 1 uM by KINOMEscan binding assay
[23] = target: Proto-oncogene tyrosine-protein kinase receptor Ret (Homo sapiens) (UniProt P07949); test: Inhibition of RET at 1 uM by KINOMEscan binding assay
[24] = target: Epithelial discoidin domain-containing receptor 1 (Homo sapiens) (UniProt Q08345); test: Inhibition of DDR1 at 1 uM by KINOMEscan binding assay
[25] = target: Rhodopsin kinase GRK7 (Homo sapiens) (UniProt Q8WTQ7); test: Inhibition of GRK7 at 1 uM by KINOMEscan binding assay
[26] = target: Muscle, skeletal receptor tyrosine-protein kinase (Homo sapiens) (UniProt O15146); test: Inhibition of MUSK at 1 uM by KINOMEscan binding assay
[27] = target: Tyrosine-protein kinase Mer (Homo sapiens) (UniProt Q12866); test: Inhibition of MERTK at 1 uM by KINOMEscan binding assay
[28] = target: Phosphorylase b kinase gamma catalytic chain, skeletal muscle/heart isoform (Homo sapiens) (UniProt Q16816); test: Inhibition of PHKG1 at 1 uM by KINOMEscan binding assay
[29] = target: Mitogen-activated protein kinase kinase kinase kinase 3 (Homo sapiens) (UniProt Q8IVH8); test: Inhibition of MAP4K3 at 1 uM by KINOMEscan binding assay
[30] = target: Mitogen-activated protein kinase kinase kinase kinase 5 (Homo sapiens) (UniProt Q9Y4K4); test: Inhibition of MAP4K5 at 1 uM by KINOMEscan binding assay
[31] = target: Phosphatidylinositol 5-phosphate 4-kinase type-2 gamma (Homo sapiens) (UniProt Q8TBX8); test: Inhibition of PIP5K2C at 1 uM by KINOMEscan binding assay

T2 sequence (P10721 whole entry): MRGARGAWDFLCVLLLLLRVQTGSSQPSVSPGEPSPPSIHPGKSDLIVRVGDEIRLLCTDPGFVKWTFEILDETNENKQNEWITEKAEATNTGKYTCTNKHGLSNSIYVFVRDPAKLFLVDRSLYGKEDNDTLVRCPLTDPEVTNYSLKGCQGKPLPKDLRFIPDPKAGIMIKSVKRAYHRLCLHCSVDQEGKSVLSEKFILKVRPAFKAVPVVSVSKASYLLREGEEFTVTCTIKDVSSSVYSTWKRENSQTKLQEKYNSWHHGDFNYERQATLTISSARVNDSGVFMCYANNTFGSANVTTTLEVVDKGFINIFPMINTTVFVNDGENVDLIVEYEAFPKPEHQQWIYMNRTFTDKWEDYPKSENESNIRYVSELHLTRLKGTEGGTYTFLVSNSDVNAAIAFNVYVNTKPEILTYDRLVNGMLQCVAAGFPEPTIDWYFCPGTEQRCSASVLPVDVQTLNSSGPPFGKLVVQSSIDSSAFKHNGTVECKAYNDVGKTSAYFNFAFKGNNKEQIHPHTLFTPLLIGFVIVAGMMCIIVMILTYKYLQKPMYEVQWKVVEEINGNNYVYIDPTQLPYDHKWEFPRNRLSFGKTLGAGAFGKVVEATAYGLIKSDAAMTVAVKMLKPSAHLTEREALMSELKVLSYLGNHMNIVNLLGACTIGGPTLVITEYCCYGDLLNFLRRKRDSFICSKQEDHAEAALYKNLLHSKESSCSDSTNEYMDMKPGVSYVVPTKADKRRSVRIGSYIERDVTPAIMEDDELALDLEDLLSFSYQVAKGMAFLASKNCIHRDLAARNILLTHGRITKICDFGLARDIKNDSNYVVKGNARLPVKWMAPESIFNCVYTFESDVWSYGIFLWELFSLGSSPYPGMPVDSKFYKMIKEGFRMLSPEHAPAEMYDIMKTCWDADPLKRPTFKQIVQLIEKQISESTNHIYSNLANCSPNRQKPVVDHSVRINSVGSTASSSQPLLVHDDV
T3 sequence (P09619 whole entry): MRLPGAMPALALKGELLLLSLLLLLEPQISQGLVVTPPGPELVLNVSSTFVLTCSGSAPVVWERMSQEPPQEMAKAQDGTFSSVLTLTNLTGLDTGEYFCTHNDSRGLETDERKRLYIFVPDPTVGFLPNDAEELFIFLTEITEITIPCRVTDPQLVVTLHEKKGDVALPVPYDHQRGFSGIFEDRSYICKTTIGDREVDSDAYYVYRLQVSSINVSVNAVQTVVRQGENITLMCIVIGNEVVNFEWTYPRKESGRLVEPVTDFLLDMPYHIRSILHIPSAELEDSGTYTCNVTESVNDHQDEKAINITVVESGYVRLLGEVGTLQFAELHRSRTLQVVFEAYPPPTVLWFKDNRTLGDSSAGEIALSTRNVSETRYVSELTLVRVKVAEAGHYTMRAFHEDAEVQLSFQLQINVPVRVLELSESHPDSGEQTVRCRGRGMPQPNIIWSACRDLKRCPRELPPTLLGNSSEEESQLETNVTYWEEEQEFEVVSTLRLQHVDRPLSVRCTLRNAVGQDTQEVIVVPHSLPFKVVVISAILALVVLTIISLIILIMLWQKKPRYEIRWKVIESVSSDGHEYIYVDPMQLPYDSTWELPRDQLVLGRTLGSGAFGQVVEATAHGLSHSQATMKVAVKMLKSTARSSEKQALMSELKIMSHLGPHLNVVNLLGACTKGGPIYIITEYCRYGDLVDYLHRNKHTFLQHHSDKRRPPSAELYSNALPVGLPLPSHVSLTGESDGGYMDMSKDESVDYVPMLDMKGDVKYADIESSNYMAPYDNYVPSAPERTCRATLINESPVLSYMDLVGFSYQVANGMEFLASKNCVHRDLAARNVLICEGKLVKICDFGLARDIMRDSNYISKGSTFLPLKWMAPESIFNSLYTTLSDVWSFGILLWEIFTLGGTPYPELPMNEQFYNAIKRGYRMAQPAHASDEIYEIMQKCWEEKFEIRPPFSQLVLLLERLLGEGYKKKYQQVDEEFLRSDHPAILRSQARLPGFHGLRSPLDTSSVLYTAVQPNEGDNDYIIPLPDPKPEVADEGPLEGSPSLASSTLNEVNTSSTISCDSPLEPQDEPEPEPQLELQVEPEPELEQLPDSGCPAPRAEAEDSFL
Chain of Phosphorylase b kinase gamma catalytic chain, skeletal muscle/heart isoform (Homo sapiens) (Q16816 whole entry, looked up, canonical isoform): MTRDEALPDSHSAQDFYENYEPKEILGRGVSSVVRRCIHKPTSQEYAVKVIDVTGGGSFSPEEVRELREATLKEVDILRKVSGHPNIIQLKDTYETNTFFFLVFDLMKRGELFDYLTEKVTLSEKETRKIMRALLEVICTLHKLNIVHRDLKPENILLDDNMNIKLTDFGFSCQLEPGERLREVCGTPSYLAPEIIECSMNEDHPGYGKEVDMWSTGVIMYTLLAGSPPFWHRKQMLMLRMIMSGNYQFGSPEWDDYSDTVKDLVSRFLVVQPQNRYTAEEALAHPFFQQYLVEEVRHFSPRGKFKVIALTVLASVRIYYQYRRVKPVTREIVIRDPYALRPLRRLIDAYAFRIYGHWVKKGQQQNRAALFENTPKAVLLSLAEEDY
Chain of Proto-oncogene tyrosine-protein kinase receptor Ret (Homo sapiens) (P07949 whole entry, the tested form may be a part): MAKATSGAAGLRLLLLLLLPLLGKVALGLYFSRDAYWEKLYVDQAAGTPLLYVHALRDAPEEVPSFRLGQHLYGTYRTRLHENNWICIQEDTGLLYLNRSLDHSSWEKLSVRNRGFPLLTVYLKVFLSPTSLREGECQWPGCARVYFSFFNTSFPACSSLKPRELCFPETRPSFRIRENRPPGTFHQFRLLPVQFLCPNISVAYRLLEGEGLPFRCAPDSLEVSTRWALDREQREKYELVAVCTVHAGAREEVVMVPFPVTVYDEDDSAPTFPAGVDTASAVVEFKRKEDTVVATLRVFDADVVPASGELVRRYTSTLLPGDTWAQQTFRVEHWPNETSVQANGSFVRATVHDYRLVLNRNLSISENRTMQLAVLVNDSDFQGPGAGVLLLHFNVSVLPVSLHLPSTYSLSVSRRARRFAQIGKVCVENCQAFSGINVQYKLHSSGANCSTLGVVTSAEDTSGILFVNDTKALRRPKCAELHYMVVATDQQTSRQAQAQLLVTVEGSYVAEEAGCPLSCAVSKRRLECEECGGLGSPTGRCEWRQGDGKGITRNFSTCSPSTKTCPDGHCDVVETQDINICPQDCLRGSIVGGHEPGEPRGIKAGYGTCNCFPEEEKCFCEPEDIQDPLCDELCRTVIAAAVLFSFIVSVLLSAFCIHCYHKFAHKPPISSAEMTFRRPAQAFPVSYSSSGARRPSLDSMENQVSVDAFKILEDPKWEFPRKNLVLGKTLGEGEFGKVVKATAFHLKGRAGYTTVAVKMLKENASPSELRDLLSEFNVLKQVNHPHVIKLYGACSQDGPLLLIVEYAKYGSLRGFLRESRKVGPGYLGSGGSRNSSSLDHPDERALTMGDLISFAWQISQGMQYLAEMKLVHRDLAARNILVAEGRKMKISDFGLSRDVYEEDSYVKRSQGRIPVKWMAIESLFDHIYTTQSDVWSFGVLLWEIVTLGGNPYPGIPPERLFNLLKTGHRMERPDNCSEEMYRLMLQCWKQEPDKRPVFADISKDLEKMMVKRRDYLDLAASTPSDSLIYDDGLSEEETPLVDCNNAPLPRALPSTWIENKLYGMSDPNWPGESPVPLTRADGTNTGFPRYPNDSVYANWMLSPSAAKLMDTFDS
Chain of Epidermal growth factor receptor (Homo sapiens), P00533 [T790M] (P00533 whole entry T790M): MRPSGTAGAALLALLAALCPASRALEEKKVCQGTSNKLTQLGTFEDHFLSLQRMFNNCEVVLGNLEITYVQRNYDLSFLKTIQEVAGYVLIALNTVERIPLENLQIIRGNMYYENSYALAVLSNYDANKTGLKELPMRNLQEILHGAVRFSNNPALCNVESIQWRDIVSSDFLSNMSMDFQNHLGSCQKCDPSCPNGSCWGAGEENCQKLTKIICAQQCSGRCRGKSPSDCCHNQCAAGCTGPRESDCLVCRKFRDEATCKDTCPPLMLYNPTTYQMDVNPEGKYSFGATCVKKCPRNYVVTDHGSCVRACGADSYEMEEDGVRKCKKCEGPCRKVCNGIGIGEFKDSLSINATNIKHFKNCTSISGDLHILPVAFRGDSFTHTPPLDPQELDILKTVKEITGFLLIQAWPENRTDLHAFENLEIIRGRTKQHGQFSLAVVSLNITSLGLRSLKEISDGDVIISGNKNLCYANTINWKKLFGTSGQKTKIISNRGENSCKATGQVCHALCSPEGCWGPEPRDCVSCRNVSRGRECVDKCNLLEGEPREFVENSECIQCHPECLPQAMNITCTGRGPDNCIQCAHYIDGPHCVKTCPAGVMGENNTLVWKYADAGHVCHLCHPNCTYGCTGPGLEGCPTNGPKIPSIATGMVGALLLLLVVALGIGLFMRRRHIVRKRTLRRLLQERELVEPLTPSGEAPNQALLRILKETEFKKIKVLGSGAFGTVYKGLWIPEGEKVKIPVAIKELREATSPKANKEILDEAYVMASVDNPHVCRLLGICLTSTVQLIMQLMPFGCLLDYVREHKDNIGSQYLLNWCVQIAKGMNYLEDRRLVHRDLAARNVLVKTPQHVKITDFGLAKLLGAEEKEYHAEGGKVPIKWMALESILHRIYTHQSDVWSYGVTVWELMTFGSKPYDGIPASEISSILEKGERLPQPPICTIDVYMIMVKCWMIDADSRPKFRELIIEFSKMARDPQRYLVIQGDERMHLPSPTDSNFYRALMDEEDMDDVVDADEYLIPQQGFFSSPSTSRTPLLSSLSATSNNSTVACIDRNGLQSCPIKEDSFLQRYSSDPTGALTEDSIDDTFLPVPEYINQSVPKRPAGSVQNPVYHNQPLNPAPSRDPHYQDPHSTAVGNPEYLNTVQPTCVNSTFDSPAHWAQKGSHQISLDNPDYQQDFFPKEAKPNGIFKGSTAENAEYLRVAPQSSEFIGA
Chain of Cyclin-dependent kinase 1 (Homo sapiens) (P06493 whole entry, looked up): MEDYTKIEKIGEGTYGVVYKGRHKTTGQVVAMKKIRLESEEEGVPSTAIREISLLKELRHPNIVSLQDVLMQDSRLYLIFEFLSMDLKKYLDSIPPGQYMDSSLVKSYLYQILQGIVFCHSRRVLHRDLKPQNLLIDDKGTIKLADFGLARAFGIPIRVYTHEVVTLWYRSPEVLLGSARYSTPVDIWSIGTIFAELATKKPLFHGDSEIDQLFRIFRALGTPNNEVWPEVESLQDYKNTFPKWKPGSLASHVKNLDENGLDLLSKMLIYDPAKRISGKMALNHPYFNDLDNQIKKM

pIC50 (HCT-116) | inhibition [1] | inhibition [2] | inhibition [3] [%] | inhibition [4] [%] | inhibition [5] [%] | inhibition [6] [%] | inhibition [7] [%] | inhibition [8] [%] | inhibition [9] [%] | inhibition [10] [%] | inhibition [11] [%] | inhibition [12] [%] | inhibition [13] [%] | inhibition [14] [%] | inhibition [15] [%] | inhibition [16] [%] | inhibition [17] [%] | pIC50 [18] | pIC50 [19] | other results | SMILES
5.43 | Active | Active | 11 | 33 | 14 | 29 | 97 | 47 | 30 | 41 | 32 | 47 | 11 | -1 | 3 | -8 | 74 | < 6.00 | < 6.00 | pIC50 [20]: < 6.00; residual activity [21]: < 10%; residual activity [22]: < 10%; residual activity [23]: < 10%; residual activity [24]: < 10%; residual activity [25]: < 10%; residual activity [26]: < 10%; residual activity [27]: < 10%; residual activity [28]: < 10%; residual activity [29]: < 10%; residual activity [30]: < 10%; residual activity [31]: < 10% | CCOC(=O)CCc1c(/C=C2\C(=O)Nc3ccc(NS(=O)(=O)c4ccccc4)cc32)[nH]c2c1C(=O)CCC2
5.43 | Active | inactive | 9 | 12 | 8 | 24 | 95 | 24 | -3 | 65 | 32 | 70 | 5 | 2 | -4 | -7 | 51 | > 6.00 | > 6.00 | pIC50 [20]: > 6.00; residual activity [21]: < 10%; residual activity [22]: < 10%; residual activity [23]: < 10%; residual activity [24]: < 10%; residual activity [25]: < 10%; residual activity [26]: < 10%; residual activity [27]: < 10%; residual activity [28]: < 10%; residual activity [29]: < 10%; residual activity [30]: < 10%; residual activity [31]: < 10% | CN(C)CCCc1c(/C=C2\C(=O)Nc3ccc(NS(=O)(=O)c4ccccc4)cc32)[nH]c2c1C(=O)CCC2
